Laboratory results reported in ChEMBL document CHEMBL1221258, “Biaryl substituted hydantoin compounds as TACE inhibitors” (Bioorg Med Chem Lett, 2010).
One block for each compound: values may come before it.

Columns and labels:
[1] = target: Disintegrin and metalloproteinase domain-containing protein 17 (Homo sapiens, UniProt P78536); assay: Inhibition of TACE assessed as inhibition of pro-TNFalpha peptide cleavage
[2] = Oral bioavailability in rat at 10 mg/kg; format: ADME, organism-based; conditions: in vivo
In short: (§1)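 Rats were dosed separately at 3 mg/kg iv and 10 mg/kg po. Reported parameters were AUC (µM h), T1/2 (h), Cl (L/h/kg) and Vss (L/kg) after iv dosing, and AUC, Cmax (µM), Tmax (h) and F% after oral dosing.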

Rattus norvegicus [3] = assay: Volume of distribution at steady state in rat at 3 mg/kg, iv; format: ADME, organism-based; design: dose 3 mg/kg, route intravenous; conditions: in vivo; in short: as §1
[4] = target: T1, Disintegrin and metalloproteinase domain-containing protein 10 (Homo sapiens) (UniProt O14672); assay: Inhibition of ADAM10
T1 sequence (whole entry): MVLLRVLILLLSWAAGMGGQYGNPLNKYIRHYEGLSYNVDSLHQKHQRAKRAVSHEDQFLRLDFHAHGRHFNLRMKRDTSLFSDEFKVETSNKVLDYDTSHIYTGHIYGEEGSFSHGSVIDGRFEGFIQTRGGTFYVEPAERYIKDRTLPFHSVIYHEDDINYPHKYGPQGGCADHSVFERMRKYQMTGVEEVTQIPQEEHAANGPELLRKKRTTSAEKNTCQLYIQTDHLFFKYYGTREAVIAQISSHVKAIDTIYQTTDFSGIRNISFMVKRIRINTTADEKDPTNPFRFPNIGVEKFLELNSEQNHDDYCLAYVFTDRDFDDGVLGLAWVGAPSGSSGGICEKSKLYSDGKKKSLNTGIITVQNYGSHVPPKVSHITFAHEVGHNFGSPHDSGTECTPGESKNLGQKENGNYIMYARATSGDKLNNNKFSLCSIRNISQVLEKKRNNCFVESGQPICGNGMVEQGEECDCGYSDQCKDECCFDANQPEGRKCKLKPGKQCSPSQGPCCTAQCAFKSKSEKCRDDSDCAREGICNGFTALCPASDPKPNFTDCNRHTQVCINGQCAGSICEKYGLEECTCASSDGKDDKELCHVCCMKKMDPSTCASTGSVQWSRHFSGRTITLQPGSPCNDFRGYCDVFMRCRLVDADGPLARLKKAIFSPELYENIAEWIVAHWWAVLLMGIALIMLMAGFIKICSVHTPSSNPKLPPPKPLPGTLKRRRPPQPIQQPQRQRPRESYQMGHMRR

[5] = AUC in rat at 10 mg/kg, po; format: ADME, organism-based; design: dose 10 mg/kg, route oral; conditions: plasma
[6] = target: Collagenase 3 (Homo sapiens) (UniProt P45452); assay: Inhibition of MMP13
[7] = target: T2, Matrilysin (Homo sapiens) (UniProt P09237); assay: Inhibition of MMP7
T2 sequence (whole entry): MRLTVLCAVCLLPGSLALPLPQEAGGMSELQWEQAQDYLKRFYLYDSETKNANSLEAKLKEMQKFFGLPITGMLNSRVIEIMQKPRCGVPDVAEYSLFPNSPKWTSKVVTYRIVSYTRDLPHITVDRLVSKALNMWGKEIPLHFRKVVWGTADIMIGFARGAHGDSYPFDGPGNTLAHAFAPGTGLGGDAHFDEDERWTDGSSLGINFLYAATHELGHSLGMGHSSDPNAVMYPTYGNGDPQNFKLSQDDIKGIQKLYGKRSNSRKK

[8] = target: Matrix metalloproteinase-9 (Homo sapiens) (UniProt P14780); assay: Inhibition of MMP9
Sequence of Matrix metalloproteinase-9 (Homo sapiens) (P14780 whole entry): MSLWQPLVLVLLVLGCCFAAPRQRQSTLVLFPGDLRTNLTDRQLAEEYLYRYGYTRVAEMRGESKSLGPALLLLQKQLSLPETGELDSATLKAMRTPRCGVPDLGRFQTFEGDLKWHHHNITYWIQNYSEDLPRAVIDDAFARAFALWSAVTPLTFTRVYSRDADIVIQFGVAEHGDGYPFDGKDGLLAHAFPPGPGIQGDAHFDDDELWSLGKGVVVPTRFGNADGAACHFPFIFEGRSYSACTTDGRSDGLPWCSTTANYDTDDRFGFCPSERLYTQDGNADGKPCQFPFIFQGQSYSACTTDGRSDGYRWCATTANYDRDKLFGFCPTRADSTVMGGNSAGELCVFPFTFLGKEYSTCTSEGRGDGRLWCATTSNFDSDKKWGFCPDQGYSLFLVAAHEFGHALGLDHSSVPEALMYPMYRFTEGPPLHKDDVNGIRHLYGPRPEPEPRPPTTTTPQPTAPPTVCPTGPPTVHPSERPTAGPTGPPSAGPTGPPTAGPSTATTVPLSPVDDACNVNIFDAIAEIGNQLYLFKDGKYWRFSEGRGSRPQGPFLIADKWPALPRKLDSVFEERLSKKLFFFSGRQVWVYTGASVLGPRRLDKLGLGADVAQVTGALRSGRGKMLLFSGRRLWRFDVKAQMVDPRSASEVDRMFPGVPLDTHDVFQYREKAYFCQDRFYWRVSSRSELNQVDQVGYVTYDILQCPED

Rattus norvegicus [9] = assay: Clearance in rat at 3 mg/kg, iv; format: ADME, organism-based; design: dose 3 mg/kg, route intravenous; conditions: in vivo; in short: as §1
[10] = target: Stromelysin-1 (Homo sapiens) (UniProt P08254); assay: Inhibition of MMP3
Sequence of Stromelysin-1 (Homo sapiens) (P08254 100-477 limits assumed): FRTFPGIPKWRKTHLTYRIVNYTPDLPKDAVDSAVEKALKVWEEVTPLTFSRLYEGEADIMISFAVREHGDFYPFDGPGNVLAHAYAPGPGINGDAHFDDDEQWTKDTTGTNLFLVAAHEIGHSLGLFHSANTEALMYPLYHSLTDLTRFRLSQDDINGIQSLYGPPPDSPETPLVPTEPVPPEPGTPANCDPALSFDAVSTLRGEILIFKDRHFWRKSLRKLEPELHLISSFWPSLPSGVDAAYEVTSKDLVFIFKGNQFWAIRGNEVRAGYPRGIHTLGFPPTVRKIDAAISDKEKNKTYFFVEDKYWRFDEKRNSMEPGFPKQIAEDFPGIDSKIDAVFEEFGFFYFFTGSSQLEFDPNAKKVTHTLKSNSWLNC

[11] = Tmax in rat at 10 mg/kg, po; format: ADME, organism-based; design: dose 10 mg/kg, route oral; conditions: in vivo; in short: as §1
[12] = target: 72 kDa type IV collagenase (Homo sapiens) (UniProt P08253); assay: Inhibition of MMP2
Sequence of 72 kDa type IV collagenase (Homo sapiens) (P08253 110-660 limits assumed): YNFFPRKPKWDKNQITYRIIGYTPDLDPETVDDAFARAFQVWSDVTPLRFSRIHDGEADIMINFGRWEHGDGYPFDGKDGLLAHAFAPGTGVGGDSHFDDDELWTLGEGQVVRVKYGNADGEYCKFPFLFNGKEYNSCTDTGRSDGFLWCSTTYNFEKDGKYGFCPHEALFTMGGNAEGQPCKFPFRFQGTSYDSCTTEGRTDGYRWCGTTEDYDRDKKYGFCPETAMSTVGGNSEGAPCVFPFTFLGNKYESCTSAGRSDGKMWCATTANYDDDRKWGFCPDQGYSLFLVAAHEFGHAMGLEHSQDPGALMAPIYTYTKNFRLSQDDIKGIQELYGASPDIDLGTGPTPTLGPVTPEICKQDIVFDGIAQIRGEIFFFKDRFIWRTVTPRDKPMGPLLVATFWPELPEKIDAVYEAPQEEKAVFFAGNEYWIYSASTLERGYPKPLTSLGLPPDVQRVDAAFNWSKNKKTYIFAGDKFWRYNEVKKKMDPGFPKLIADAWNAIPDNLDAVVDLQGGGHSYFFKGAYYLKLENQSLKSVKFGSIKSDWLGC

Rattus norvegicus [13] = assay: Half life in rat at 3 mg/kg, iv; format: ADME, organism-based; design: dose 3 mg/kg, route intravenous; conditions: in vivo; in short: as §1
[14] = target: Matrix metalloproteinase-14 (Homo sapiens) (UniProt P50281); assay: Inhibition of MMP14
[15] = Cmax in rat at 10 mg/kg, po; format: ADME, organism-based; design: dose 10 mg/kg, route oral; conditions: in vivo; in short: as §1
Rattus norvegicus [16] = assay: AUC in rat at 3 mg/kg, iv; format: ADME, organism-based, Plasma; design: dose 3 mg/kg, route intravenous; conditions: in vivo
[17] = target: T3, Interstitial collagenase (Homo sapiens) (UniProt P03956); assay: Inhibition of MMP1
T3 sequence (whole entry): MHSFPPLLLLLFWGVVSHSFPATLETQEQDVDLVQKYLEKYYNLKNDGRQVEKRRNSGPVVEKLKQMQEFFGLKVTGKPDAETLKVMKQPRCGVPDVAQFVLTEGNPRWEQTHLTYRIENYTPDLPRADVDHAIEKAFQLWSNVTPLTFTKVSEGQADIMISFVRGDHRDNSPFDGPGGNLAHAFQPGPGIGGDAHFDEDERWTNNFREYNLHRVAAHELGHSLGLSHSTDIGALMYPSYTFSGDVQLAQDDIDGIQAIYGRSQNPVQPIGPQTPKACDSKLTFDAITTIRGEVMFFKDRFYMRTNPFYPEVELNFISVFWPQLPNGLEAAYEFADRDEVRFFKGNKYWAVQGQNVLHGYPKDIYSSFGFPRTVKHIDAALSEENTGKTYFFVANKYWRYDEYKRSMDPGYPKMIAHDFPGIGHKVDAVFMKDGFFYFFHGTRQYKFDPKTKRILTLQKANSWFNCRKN

Sequence of Disintegrin and metalloproteinase domain-containing protein 17 (P78536 whole entry, the tested form may be a part): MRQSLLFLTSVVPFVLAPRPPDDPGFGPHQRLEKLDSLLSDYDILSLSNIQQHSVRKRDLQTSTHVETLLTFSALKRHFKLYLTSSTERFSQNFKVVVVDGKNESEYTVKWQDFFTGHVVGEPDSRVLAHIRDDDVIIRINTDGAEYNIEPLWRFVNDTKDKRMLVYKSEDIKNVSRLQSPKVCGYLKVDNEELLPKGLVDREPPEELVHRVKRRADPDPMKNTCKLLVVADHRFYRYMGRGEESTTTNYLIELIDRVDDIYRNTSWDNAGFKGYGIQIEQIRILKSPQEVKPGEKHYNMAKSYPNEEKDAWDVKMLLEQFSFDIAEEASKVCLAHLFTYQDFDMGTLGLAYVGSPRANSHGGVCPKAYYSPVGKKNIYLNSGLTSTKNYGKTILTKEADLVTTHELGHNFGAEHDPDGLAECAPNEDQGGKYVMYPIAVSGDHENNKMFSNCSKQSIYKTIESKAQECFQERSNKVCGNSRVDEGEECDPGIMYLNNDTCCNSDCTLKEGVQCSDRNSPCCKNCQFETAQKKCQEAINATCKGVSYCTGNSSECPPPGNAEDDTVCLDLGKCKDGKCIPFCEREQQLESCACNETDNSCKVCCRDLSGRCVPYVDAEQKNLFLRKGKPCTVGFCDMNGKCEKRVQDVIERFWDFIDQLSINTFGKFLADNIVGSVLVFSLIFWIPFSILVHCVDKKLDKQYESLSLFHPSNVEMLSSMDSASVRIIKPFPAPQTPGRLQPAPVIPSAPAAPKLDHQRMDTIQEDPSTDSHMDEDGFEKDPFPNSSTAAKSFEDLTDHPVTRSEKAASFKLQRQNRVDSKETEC

Structure (SMILES): O=C1NC(=O)[C@](CN2Cc3ccc(F)cc3C2=O)(c2ccc(-c3c[nH]c(=O)c(Cl)c3)cc2)N1
- Ki [1]: 0.1 nM

Structure (SMILES): COc1ccc2c(c1)C(=O)N(C[C@@]1(c3ccc(-c4ccnc(C)c4)cc3)NC(=O)NC1=O)C2
- bioavailability [2]: 19%
- Vdss (Rattus norvegicus [3]): 0.3 L/kg
- Ki [1]: 0.5 nM
- INH [4]: 253 nM
- AUC [5]: 13 µM·h
- INH [6]: 194 nM
- INH [7]: 30 µM
- INH [8]: 212 nM
- CL (Rattus norvegicus [9]): 91.7 mL/min/kg
- INH [10]: 434 nM
- Tmax [11]: 1.7 h
- INH [12]: 86 nM
- t1/2 (Rattus norvegicus [13]): 4.4 h
- INH [14]: 36 nM
- Cmax [15]: 3.3 µM
- AUC (Rattus norvegicus [16]): 21 µM·h
- INH [17]: 1740 nM

Structure (SMILES): COc1ccc2c(c1)C(=O)N(C[C@@]1(c3ccc(-c4cnn(C)c4)cc3)NC(=O)NC1=O)C2
- bioavailability [2]: 18%
- Vdss (Rattus norvegicus [3]): 0.3 L/kg
- INH [4]: 187 nM
- AUC [5]: 22.2 µM·h
- INH [6]: 202 nM
- INH [7]: > 40 µM
- INH [8]: 122 nM
- CL (Rattus norvegicus [9]): 55 mL/min/kg
- INH [10]: 430 nM
- Tmax [11]: 2 h
- INH [12]: 24 nM
- t1/2 (Rattus norvegicus [13]): 4.4 h
- INH [14]: 19 nM
- Cmax [15]: 4.45 µM
- AUC (Rattus norvegicus [16]): 36.2 µM·h
- INH [17]: 718 nM

Structure (SMILES): O=C1NC(=O)[C@](CN2Cc3ccc(F)cc3C2=O)(c2ccc(-c3ccc(C(F)(F)F)cc3)cc2)N1
- Ki [1]: 18 nM

Structure (SMILES): COc1ccc2c(c1)C(=O)N(C[C@@]1(c3ccc(C4(C)NC(=O)NC4=O)cc3)NC(=O)NC1=O)C2 (stereo partly drawn)
- Ki [1]: 2.6 nM

Structure (SMILES): COc1ccc2c(c1)C(=O)N(C[C@@]1(c3ccc(-c4cc(-c5ccccc5)no4)cc3)NC(=O)NC1=O)C2
- Ki [1]: 28 nM

Structure (SMILES): COc1ccc2c(c1)C(=O)N(C[C@@]1(c3ccc(-c4cncnc4)cc3)NC(=O)NC1=O)C2
- Ki [1]: 0.9 nM

Structure (SMILES): COC(=O)c1ccc(-c2ccc([C@]3(CN4Cc5ccc(OC)cc5C4=O)NC(=O)NC3=O)cc2)cc1
- Ki [1]: 9 nM

Structure (SMILES): O=C1NC(=O)[C@](CN2Cc3ccc(F)cc3C2=O)(c2ccc(-c3ccc(=O)[nH]c3)cc2)N1
- Ki [1]: 0.2 nM

Structure (SMILES): COc1ccc2c(c1)C(=O)N(C[C@@]1(c3ccc(-c4cccc(-c5csc(C)n5)c4)cc3)NC(=O)NC1=O)C2
- Ki [1]: 31 nM

Structure (SMILES): COc1ccc2c(c1)C(=O)N(C[C@@]1(c3ccc(-c4ccc(C(N)=O)cc4)cc3)NC(=O)NC1=O)C2
- Ki [1]: 3 nM

Structure (SMILES): O=C1NC(=O)[C@](CN2Cc3ccc(F)cc3C2=O)(c2ccc(-c3ccc(F)cc3F)cc2)N1
- Ki [1]: 2 nM

Now from value to compound:

- Ki [1]: 0.6 nM
Structure (SMILES): COc1ccc2c(c1)C(=O)N(C[C@@]1(c3ccc(-c4nccs4)cc3)NC(=O)NC1=O)C2

- Ki [1]: 8 nM
Structure (SMILES): COc1ccc2c(c1)C(=O)N(C[C@@]1(c3ccc(Oc4ccc5cnccc5c4)cc3)NC(=O)NC1=O)C2

- Ki [1]: 7 nM
Structure (SMILES): COc1ccc2c(c1)C(=O)N(C[C@@]1(c3ccc(Oc4ccncc4)cc3)NC(=O)NC1=O)C2

- Ki [1]: 1.4 nM
Structure (SMILES): COc1ccc2c(c1)C(=O)N(C[C@@]1(c3ccc(-c4ccnc(N)c4)cc3)NC(=O)NC1=O)C2

- bioavailability [2]: 14.1%
- Vdss (Rattus norvegicus [3]): 0.3 L/kg
- INH [4]: 216 nM
- AUC [5]: 9.1 µM·h
- INH [6]: 155 nM
- INH [7]: 17.4 µM
- INH [8]: 124 nM
- CL (Rattus norvegicus [9]): 103 mL/min/kg
- INH [10]: 3.61 nM
- Tmax [11]: 0.58 h
- t1/2 (Rattus norvegicus [13]): 4.3 h
- INH [14]: 25 nM
- Cmax [15]: 2.96 µM
- AUC (Rattus norvegicus [16]): 19 µM·h
- INH [17]: 655 nM
Structure (SMILES): COc1ccc2c(c1)C(=O)N(C[C@@]1(c3ccc(-c4cccnc4)cc3)NC(=O)NC1=O)C2

- Ki [1]: 0.6 nM
Structure (SMILES): COc1ccc2c(c1)C(=O)N(C[C@@]1(c3ccc(-c4ccncc4)cc3)NC(=O)NC1=O)C2
